Screening results as filed in PubChem BioAssay.
Sampled rows, rich in hits. Any-hit rate of the full collection: about 2.5%.
SENP8 block-1: blocks human SENP8 cleavage of Nedd8 substrate | Q96LD8 | recombinant SENP8, Nedd8 substrate fluorescence | inhibition, % at 20 µM | actives 0.64% (n = 360,000) | AID 602440; in the data active = inhibition mostly above about 40%, no sharp cut-off; inactive = mostly below about 27%
Target sequence (Q96LD8 whole entry, looked up): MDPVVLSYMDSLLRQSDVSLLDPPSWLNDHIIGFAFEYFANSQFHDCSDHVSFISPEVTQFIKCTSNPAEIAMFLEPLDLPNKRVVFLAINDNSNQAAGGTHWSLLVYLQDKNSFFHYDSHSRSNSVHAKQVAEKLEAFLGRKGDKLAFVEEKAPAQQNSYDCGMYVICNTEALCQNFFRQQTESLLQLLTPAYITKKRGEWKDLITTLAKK
SENP7 inh: inhibitors of human SENP7 protease | AID 434973 | actives 1.5% (n = 330,000) | Q9BQF6 | recombinant SENP7, Z-RLRGG-aminoluciferin luminescence, 40 min | inhibition, % at 5 µM;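 active = inhibition above about 50% at the single test dose, limit read from the data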
Target sequence (Q9BQF6 706-1050 limits assumed): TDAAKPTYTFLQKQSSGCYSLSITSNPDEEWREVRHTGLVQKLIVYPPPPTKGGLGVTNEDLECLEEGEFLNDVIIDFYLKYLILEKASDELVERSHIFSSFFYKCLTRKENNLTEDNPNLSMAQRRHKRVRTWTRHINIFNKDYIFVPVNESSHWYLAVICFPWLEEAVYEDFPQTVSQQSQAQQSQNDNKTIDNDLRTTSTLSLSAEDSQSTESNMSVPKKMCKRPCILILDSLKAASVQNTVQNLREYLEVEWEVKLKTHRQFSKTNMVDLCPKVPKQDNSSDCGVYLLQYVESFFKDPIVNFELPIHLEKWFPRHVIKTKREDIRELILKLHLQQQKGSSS
SENP8 block-2: inhibitors of human SENP8 protease | Q96LD8 | actives 1.2% (n = 330,000) | AID 2540 | inhibition, % at 10 µM | purified SENP8, Z-RLRGG-aminoluciferin cleavage, luminescence; in the data active = inhibition above about 50%
SENP1 FRET inh: SENP1 (human) catalytic domain inhibition. recombinant SENP1 catalytic domain, CyPet-SUMO1-YPet FRET cleavage. inhibition, % at 10 µM. actives 0.21% (n = 360,000). AID 624204;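 active = inhibition at least 30% at 10 µM, raw YFP signal under a set limit, fluorescence ratio 0.5 to 1.5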
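system = hSENP1 catalytic domain, recombinant | reagent = SFCypet-SUMO1-SFYpet substrate at 25 nM | doses = one dose per compound, 10 µM, 0.5% DMSO | incubation = enzyme reaction for 50 min at room temperature, dark | measured by = FRET, CFP and YFP emission | controls = no-enzyme low, enzyme-DMSO high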
SENP6 block: blocks the human protease SENP6 | inhibition, % at 10 µM | actives 1.8% (n = 330,000) | Recombinant SENP6 catalytic domain, aminoluciferin luminescence | Q9GZR1 | AID 2599;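 active = inhibition above about 50% at the single tested dose, limit read from the data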
A number is an active result; 0 = inactive; - = no result shown.

SMILES	SENP8 block-1	SENP7 inh	SENP8 block-2	SENP1 FRET inh	SENP6 block
NC(=S)NN=Cc1nccc2c(N)cccc12	62.0	-	-	0	-
Cc1cc2nc3ccc(=[N+](C)C)cc-3sc2cc1N	57.1	-	-	0	-
O=C(O)c1ccccc1C1=Nc2ccc(O)cc2Oc2cc(O)ccc21	0	0	0	59	0
O=C(Nc1ccccc1C(=O)N1CCCCC1)c1ccc(Cl)cc1Cl	0	0	0	0	0
Cc1cc(Br)ccc1N=C1NC(=O)CS1	0	0	0	0	0
C/C(=N\NC(=O)COc1ccc([N+](=O)[O-])cc1)c1ccco1	0	0	0	0	0
Cc1ccc(CSc2nnc(SCC(=O)N/N=C/c3ccc(C(=O)O)cc3)s2)cc1	0	55	72	0	92
O=C(Cc1cccnc1)N[C@@H]1CC[C@H](CCn2cc(Cc3ccccc3)nn2)O[C@@H]1CO	0	-	-	0	-
Cc1cc(N=Nc2ccccc2C(=O)O)c(C)c(C)c1O	0	0	0	33	0
Nc1ccc(O)c2c1C(=O)c1ccccc1C2=O	65	0	0	0	0
FC(F)(F)C1=Nc2cccc3cccc(c23)N1	62	0	0	0	0
Cc1ccc(C(=O)N/C(=C\c2ccc(-c3cccc([N+](=O)[O-])c3)o2)C(=O)NCCCN2CCOCC2)cc1	0	0	0	0	0
CN=c1sc2c(n1C)C(=O)c1ccccc1C2=O	73	-	-	0	-
O=C(Cc1ccc(Br)cc1)Nc1ncc([N+](=O)[O-])s1	0	53	92	0	94
CCc1ccccc1NC(=O)Nc1cccc(F)c1	0	0	0	0	0
O=[N+]([O-])c1cc([N+](=O)[O-])c(Oc2cc(Cl)ccc2Cl)cc1NC1CCCCCCC1	0	0	0	0	0
O=C(CCc1ccccc1)NNC(=O)c1ccncc1	0	0	0	0	0
O=C(Nc1ccc(Cl)c([N+](=O)[O-])c1)c1ccco1	0	0	0	0	0
CCOC(=O)NNc1ccccc1	0	0	0	0	0
COc1ccccc1C(=O)N1CCc2ccccc21	0	0	0	0	0
Cc1cc(C2=NNC(=NC3CC3)SC2)c(C)n1-c1c(C)n(C)n(-c2ccccc2)c1=O	0	0	0	0	0
Nc1ccc(Nc2nc(-c3cccs3)cs2)cc1	0	0	0	0	0
O=C(O)c1nccnc1C(=O)Nc1ccccc1-c1ccccc1	0	0	0	0	0
O=C(Nc1ncc([N+](=O)[O-])s1)c1ccc2c(c1)OCO2	0	102	97	0	96
COc1ccc([C@@H]2C[C@H]3CN(c4ccccc4)C(=O)[C@]34CCCN24)c(OC)c1OC	0	0	0	0	0
SMILES	SENP8 block-1	SENP7 inh	SENP8 block-2	SENP1 FRET inh	SENP6 block
CC1=CC(=C2C(=O)c3ccccc3C2=O)C=C(C)N1Cc1ccco1	0	0	0	37	0
C=CCN1C(=O)/C(=C/c2ccsc2)SC1=S	46	0	0	0	0
CCN(CCCNc1cc2c(c(N)c1S(=O)(=O)O)C(=O)c1ccccc1C2=O)c1ccccc1	57	-	-	0	-
COc1ccc(/C=N\Nc2ccccc2[N+](=O)[O-])c(C(=O)O)c1OC	0	0	0	0	0
COc1ccc(NC2CCCN(C(=O)c3cc(CC(C)C)nc(N)n3)C2)cc1 (centres undefined)	0	0	0	0	0
COc1cccc(OCC(=O)Nc2c3c(nn2-c2ccccc2)CS(=O)(=O)C3)c1	0	0	0	0	0
Cc1cccc(NC2=C(NC(=O)c3ccccc3)C(=O)c3ccccc3C2=O)c1	76	0	0	0	0
CCC(=O)N1CCC(C)(C(=O)Nc2nccc3ccccc23)C1 (centres undefined)	0	-	-	0	-
COc1ccc(-[n+]2c(C)cc(/C=C3\Sc4ccccc4N3C)cc2C)cc1	43.4	0	0	0	0
Cc1cc(O)c(C=O)c2c1C(=O)Oc1c(CO)c(O)c3c(c1O2)C(O)OC3=O (centres undefined)	0	0	0	29.9	0
N#Cc1ccc(CN(Nc2ccccc2)c2ccccc2)cc1	0	-	-	0	-
O=C(CC1CCCC1)Nc1cc(C(F)(F)F)ccc1-n1cncn1	0	0	0	0	0
Oc1ccc(Nc2ncnc3c2oc2ccccc23)cc1	0	0	0	0	0
COC(=O)[C@@]12CCCN1[C@H](c1ccc(-c3ccc(OC)cc3)cc1)[C@@H]1C(=O)N(C)C(=O)[C@@H]12	0	0	0	0	0
Cc1ccc(N=Nc2ccc(O)c3ncccc23)cc1C	0	0	0	0	0
CC(=O)Nc1nc(-c2ccc(-c3ccccc3)cc2)cs1	0	-	-	0	-
Cc1ccnn1CC(=O)N/N=C/c1ccc([N+](=O)[O-])s1	0	0	0	0	51
COc1cc(N=Nc2ccc(C)cc2S(N)(=O)=O)c(C)cc1N	49	-	-	0	-
CCOC(=O)c1cc2c(=Cc3ccc(N(C)C)cc3)c3ccccc3n2[n+]1C	91	-	-	0	-
O=C(Nc1ccccc1)O[C@@H]1C[C@H]2CCC(=O)N3CC[C@@H](C1)[C@@H]23	-	60	55	-	56
O=C(COc1ccc(Br)cc1)NCCNC(=O)c1ccncc1	0	0	0	0	0
COc1ccc(NC(=O)C2(C)CCN2Cc2ccc(OC)c3ccccc23)cc1OC (centres undefined)	0	-	-	0	-
O=C(Nc1cc2ccccc2oc1=O)c1ccccc1	0	98	94	0	0
CN(C)c1ccc2nc3ccc(=[N+](C)C)cc-3sc2c1	65.6	0	0	0	0
O=C(c1ccccc1)n1c(=O)c(F)cn(COCCBr)c1=O	0	0	0	0	0
SMILES	SENP8 block-1	SENP7 inh	SENP8 block-2	SENP1 FRET inh	SENP6 block
N/C(Cn1cncn1)=N\OC(=O)c1ccc(Cl)cc1	0	0	0	0	0
CC(C)CN=Cc1c(O)c([N+](=O)[O-])cc2oc3c(c12)CCCC3	0	0	0	32	0
CCN(CC)c1ccc(N)cc1	0	0	0	54	0
Cc1ccc(S(=O)(=O)N(C)c2ccc(C(=O)NCCc3ccccc3)cc2)cc1	0	0	0	0	0
O=C(N/N=C/C(Br)=C/c1ccccc1)c1cccs1	0	0	51	0	62
Cc1ccc(NC(=O)C2CCN(S(=O)(=O)c3ccc4c(c3)CCCC(=O)N4)CC2)cc1N(C)C	0	0	0	0	0
O=C(Cn1cnc([N+](=O)[O-])n1)c1ccc(O)c(O)c1	0	0	0	0	0
CC(=O)N1CCc2c(sc(NC(=O)C3CC3)c2-c2nc3ccccc3s2)C1	0	0	0	0	68
COC(=O)[C@@]12C[C@@H](CC(=O)NCc3cccc(C(F)(F)F)c3)C(=O)N(Cc3ccccc3)C1=CCC(C)(C)C2	0	-	-	0	-
Cc1ccc2nsnc2c1NC(=O)c1ccc([N+](=O)[O-])cc1	0	0	0	0	0
CC(C)(C)c1ccc(OC(=O)Nc2ccc(O)c(C(=O)O)c2)cc1	0	0	72	0	83
